Assay results published in ChEMBL document CHEMBL5385966, “Synthesis and biological evaluation of new naphthalimide-thiourea derivatives as potent antimicrobial agents active against multidrug-resistant Staphylococcus aureus and Mycobacterium tuberculosis” (RSC Med Chem, 2024).
≈ marks a conversion by molar mass, not a printed value. Calls of active or inactive are those of the source. The rule behind the calls is not given here.

Tests used:
Staphylococcus aureus [1] = test: Antibacterial activity against methicillin/ceftriaxone/meropenem/gentamycin/vancomycin/teicoplanin-resistant Staphylococcus aureus VRS1 clinical isolate assessed as bacterial growth inhibition incubated for 16 to 18 hrs by CLSI based antibiotic susceptibility testing method; type: functional; conditions: time 16-18 hrs
How it was run: (§1)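 Broth microdilution in cation-adjusted Mueller-Hinton broth. Compounds were tested at […], with levofloxacin as reference and medium-only controls. Plates were incubated at 37 °C for 16-18 h. MIC was the lowest concentration with no visible growth; three independent determinations, each in duplicate.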

Staphylococcus aureus [2] = test: Antibacterial activity against methicillin/ceftriaxone/meropenem/vancomycin/teicoplanin-resistant Staphylococcus aureus VRS12 clinical isolate assessed as bacterial growth inhibition incubated for 16 to 18 hrs by CLSI based antibiotic susceptibility testing method; type: functional; conditions: time 16-18 hrs; how it was run: as §1
Staphylococcus aureus [3] = test: Antibacterial activity against methicillin/ceftriaxone/meropenem/vancomycin/teicoplanin-resistant Staphylococcus aureus VRS4 clinical isolate assessed as bacterial growth inhibition incubated for 16 to 18 hrs by CLSI based antibiotic susceptibility testing method; type: functional; conditions: time 16-18 hrs; how it was run: as §1
Staphylococcus aureus [4] = test: Antibacterial activity against methicillin/ceftriaxone/meropenem-resistant Staphylococcus aureus NRS10129 clinical isolate assessed as bacterial growth inhibition incubated for 16 to 18 hrs by CLSI based antibiotic susceptibility testing method; type: functional; conditions: time 16-18 hrs; how it was run: as §1
Staphylococcus aureus [5] = test: Antibacterial activity against methicillin/ceftriaxone/meropenem-resistant Staphylococcus aureus NRS10192 clinical isolate assessed as bacterial growth inhibition incubated for 16 to 18 hrs by CLSI based antibiotic susceptibility testing method; type: functional; conditions: time 16-18 hrs; how it was run: as §1
Staphylococcus aureus [6] = test: Antibacterial activity against methicillin-sensitive Staphylococcus aureus ATCC 29213 clinical isolate assessed as bacterial growth inhibition incubated for 16 to 18 hrs by CLSI based antibiotic susceptibility testing method; type: functional; conditions: time 16-18 hrs; how it was run: as §1
Staphylococcus aureus [7] = test: Antibacterial activity against methicillin/ceftriaxone/meropenem-resistant Staphylococcus aureus NRS10193 clinical isolate assessed as bacterial growth inhibition incubated for 16 to 18 hrs by CLSI based antibiotic susceptibility testing method; type: functional; conditions: time 16-18 hrs; how it was run: as §1
Staphylococcus aureus [8] = test: Antibacterial activity against methicillin/ceftriaxone/meropenem-resistant Staphylococcus aureus NRS10198 clinical isolate assessed as bacterial growth inhibition incubated for 16 to 18 hrs by CLSI based antibiotic susceptibility testing method; type: functional; conditions: time 16-18 hrs; how it was run: as §1
Staphylococcus aureus [9] = test: Antibacterial activity against methicillin/ceftriaxone-resistant Staphylococcus aureus NRS10194 clinical isolate assessed as bacterial growth inhibition incubated for 16 to 18 hrs by CLSI based antibiotic susceptibility testing method; type: functional; conditions: time 16-18 hrs; how it was run: as §1
Staphylococcus aureus [10] = test: Antibacterial activity against methicillin/ceftriaxone/meropenem/gentamycin/linezolid-resistant Staphylococcus aureus NRS10100 clinical isolate assessed as bacterial growth inhibition incubated for 16 to 18 hrs by CLSI based antibiotic susceptibility testing method; type: functional; conditions: time 16-18 hrs; how it was run: as §1
Staphylococcus aureus [11] = test: Antibacterial activity against methicillin/ceftriaxone/meropenem/gentamycin/linezolid-resistant Staphylococcus aureus NRS10119 clinical isolate assessed as bacterial growth inhibition incubated for 16 to 18 hrs by CLSI based antibiotic susceptibility testing method; type: functional; conditions: time 16-18 hrs; how it was run: as §1
Staphylococcus aureus [12] = test: Antibacterial activity against methicillin/ceftriaxone/meropenem-resistant Staphylococcus aureus NRS10186 clinical isolate assessed as bacterial growth inhibition incubated for 16 to 18 hrs by CLSI based antibiotic susceptibility testing method; type: functional; conditions: time 16-18 hrs; how it was run: as §1
Staphylococcus aureus [13] = test: Antibacterial activity against methicillin/ceftriaxone/meropenem-resistant Staphylococcus aureus NRS10191 clinical isolate assessed as bacterial growth inhibition incubated for 16 to 18 hrs by CLSI based antibiotic susceptibility testing method; type: functional; conditions: time 16-18 hrs; how it was run: as §1
Acinetobacter baumannii = test: Antibacterial activity against Acinetobacter baumannii BAA 1605 assessed as bacterial growth inhibition incubated for 16 to 18 hrs by CLSI based antibiotic susceptibility testing method; type: functional, organism-based; conditions: time 16-18 hrs; how it was run: as §1
Escherichia coli = test: Antibacterial activity against Escherichia coli ATCC 25922 assessed as bacterial growth inhibition incubated for 16 to 18 hrs by CLSI based antibiotic susceptibility testing method; type: functional, organism-based; conditions: time 16-18 hrs; how it was run: as §1
Staphylococcus aureus [14] = test: Antibacterial activity against Staphylococcus aureus ATCC 29213 assessed as bacterial growth inhibition incubated for 16 to 18 hrs by CLSI based antibiotic susceptibility testing method; type: functional; conditions: time 16-18 hrs; how it was run: as §1
Pseudomonas aeruginosa = test: Antibacterial activity against Pseudomonas aeruginosa ATCC 27853 assessed as bacterial growth inhibition incubated for 16 to 18 hrs by CLSI based antibiotic susceptibility testing method; type: functional, organism-based; conditions: time 16-18 hrs; how it was run: as §1
[15] = tested on: Mycolicibacterium fortuitum; test: Antimycobacterial activity against Mycobacterium fortuitum ATCC 6841 assessed as bacterial growth inhibition incubated for 72 hrs by resazurin dye based broth microdilution method; type: functional, organism-based
How it was run: (§2)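 Broth microdilution in Middlebrook 7H9 with 10% ADC-Tween-80 (0.2% glycerol, 0.05% Tween-80), inoculum ~10⁶ cfu/mL. Compounds came from 10 mg/mL DMSO stocks and were tested as two-fold serial dilutions at 37 °C, 7 days for M. tuberculosis H37Rv and 72 h for NTM. Growth was read visually with PrestoBlue resazurin dye; MIC was the lowest concentration preventing growth. Triplicate determinations, each in duplicate.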

Mycobacteroides chelonae = test: Antimycobacterial activity against Mycobacteroides chelonae ATCC 35752 assessed as bacterial growth inhibition incubated for 72 hrs by resazurin dye based broth microdilution method; type: functional, organism-based; how it was run: as §2
[16] = tested on: Mycobacterium tuberculosis; test: Antimycobacterial activity against Mycobacterium tuberculosis H37Rv ATCC 27294 assessed as bacterial growth inhibition incubated for 7 days by resazurin dye based broth microdilution method; type: functional; conditions: H37Rv ATCC 27294, 168 h, time 7 day; how it was run: as §2
[17] = tested on: Mycobacteroides abscessus; test: Antimycobacterial activity against Mycobacterium abscessus ATCC 19977 assessed as bacterial growth inhibition incubated for 72 hrs by resazurin dye based broth microdilution method; type: functional, organism-based; how it was run: as §2
Klebsiella pneumoniae = test: Antibacterial activity against Klebsiella pneumoniae BAA 1705 assessed as bacterial growth inhibition incubated for 16 to 18 hrs by CLSI based antibiotic susceptibility testing method; type: functional, organism-based; conditions: time 16-18 hrs; how it was run: as §1

SMILES | MIC (Staphylococcus aureus [1]) [µg/mL] | MIC (Staphylococcus aureus [2]) [µg/mL] | MIC (Staphylococcus aureus [3]) [µg/mL] | growth inhibition (GI) (Acinetobacter baumannii) | growth inhibition (GI) (Escherichia coli) | MIC (Staphylococcus aureus [14]) [µg/mL] | growth inhibition (GI) (Pseudomonas aeruginosa) | growth inhibition (GI) [15] | growth inhibition (GI) (Mycobacteroides chelonae) | MIC [16] [µg/mL] | growth inhibition (GI) [17] | growth inhibition (GI) (Klebsiella pneumoniae) | other results
CN[C@H](CC(C)C)C(=O)N[C@H]1C(=O)N[C@@H](CC(N)=O)C(=O)N[C@H]2C(=O)N[C@H]3C(=O)N[C@H](C(=O)N[C@H](C(=O)O)c4cc(O)cc(O)c4-c4cc3ccc4O)[C@H](O)c3ccc(c(Cl)c3)Oc3cc2cc(c3O[C@@H]2O[C@H](CO)[C@@H](O)[C@H](O)[C@H]2O[C@H]2C[C@](C)(N)[C@H](O)[C@H](C)O2)Oc2ccc(cc2Cl)[C@H]1O [VANCOMYCIN] | > 64 | > 64 | > 64 |  |  |  |  |  |  |  |  |  | 
C[C@@H](O)[C@H]1C(=O)N2C(C(=O)O)=C(S[C@@H]3CN[C@H](C(=O)N(C)C)C3)[C@H](C)[C@H]12 [MEROPENEM] | 64 (≈ 167 µM) | 8 (≈ 20.9 µM) | 64 (≈ 167 µM) |  |  |  |  |  |  |  |  |  | MIC (Staphylococcus aureus [4]): 2 µg/mL (≈ 5.22 µM); MIC (Staphylococcus aureus [5]): 4 µg/mL (≈ 10.4 µM); MIC (Staphylococcus aureus [6]): 0.125 µg/mL (≈ 0.326 µM); MIC (Staphylococcus aureus [7]): 64 µg/mL (≈ 167 µM); MIC (Staphylococcus aureus [8]): 64 µg/mL (≈ 167 µM); MIC (Staphylococcus aureus [9]): 1 µg/mL (≈ 2.61 µM); MIC (Staphylococcus aureus [10]): 32 µg/mL (≈ 83.4 µM); MIC (Staphylococcus aureus [11]): 64 µg/mL (≈ 167 µM); MIC (Staphylococcus aureus [12]): 4 µg/mL (≈ 10.4 µM); MIC (Staphylococcus aureus [13]): 64 µg/mL (≈ 167 µM)
C[C@H]1COc2c(N3CCN(C)CC3)c(F)cc3c(=O)c(C(=O)O)cn1c23 [LEVOFLOXACIN ANHYDROUS] | 32 (≈ 88.6 µM) | 32 (≈ 88.6 µM) | > 64 | inactive | inactive | 0.063 (≈ 0.174 µM) | inactive | inactive | inactive | 0.6 (≈ 1.66 µM) | inactive | inactive | MIC (Staphylococcus aureus [4]): 0.25 µg/mL (≈ 0.692 µM); MIC (Staphylococcus aureus [5]): 8 µg/mL (≈ 22.1 µM); MIC (Staphylococcus aureus [6]): 0.25 µg/mL (≈ 0.692 µM); MIC (Staphylococcus aureus [7]): 32 µg/mL (≈ 88.6 µM); MIC (Staphylococcus aureus [8]): 32 µg/mL (≈ 88.6 µM); MIC (Staphylococcus aureus [9]): 0.125 µg/mL (≈ 0.346 µM); MIC (Staphylococcus aureus [10]): 0.125 µg/mL (≈ 0.346 µM); MIC (Staphylococcus aureus [11]): 16 µg/mL (≈ 44.3 µM); MIC (Staphylococcus aureus [12]): 4 µg/mL (≈ 11.1 µM); MIC (Staphylococcus aureus [13]): 16 µg/mL (≈ 44.3 µM)
O=C1c2cccc3cccc(c23)C(=O)N1CCN1CCN(C(=S)NC2CC2)CC1 |  |  |  | inactive | inactive | > 64 | inactive | inactive | inactive | > 64 | inactive | inactive | 
O=C1c2cccc3cccc(c23)C(=O)N1CCN1CCN(C(=S)Nc2cccnc2)CC1 |  |  |  | inactive | inactive | > 64 | inactive | inactive | inactive | > 64 | inactive | inactive | 
O=C(CCN1C(=O)c2cccc3cccc(c23)C1=O)N1CCN(C(=S)Nc2ccccc2)CC1 |  |  |  | inactive | inactive | > 64 | inactive | inactive | inactive | 32 (≈ 67.7 µM) | inactive | inactive | 
O=C(CN1C(=O)c2cccc3cccc(c23)C1=O)NC1CCN(C(=S)Nc2ccc(Cl)cc2)CC1 |  |  |  | inactive | inactive | > 64 | inactive | inactive | inactive | > 64 | inactive | inactive | 
